These results are taken from ChEMBL document CHEMBL1129082, “Approaches to short-acting neuromuscular blocking agents: nonsymmetrical bis-tetrahydroisoquinolinium mono- and diesters” (1996).

Test [1] has as its system Felis catus. Kind of test: Blockade duration is the time from injection to 95% control in anesthetized cats. The class given is functional. In outline: (§1)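 Cats kept under chloralose anesthesia, with supplemental iv doses as needed. Trachea cannulated and ventilated with room air at 20 mL/kg and 20 strokes/min. Arterial pressure taken from a right femoral artery cannula, and heart rate from the ECG. Core temperature held at 37-38 °C by radiant heat.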

In test [2] the test system is Felis catus. In words: Effective dose for anesthetized cats; Range is 4-7 mg/Kg. It is filed as functional.
Test [3] concerns Felis catus. Kind of test: Vagal response in anesthetized cats; '++++' means significant inhibition in the absence of neuromuscular blockade. It is filed as functional, organism-based. Summed up:
(§2)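 Anesthetized cats given supplemental iv α-chloralose as needed, tracheally cannulated and ventilated with room air (20 mL/kg, 20 strokes/min), core temperature held at 37–38 °C. Right vagus crushed distal to the nodose ganglia and stimulated for 10 s every 5 min (20 Hz, 0.5 ms, 10–15 V supramaximal). Femoral arterial pressure recorded; heart rate taken from the ECG.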

In test [4] the test system is Felis catus. In words: Effective dose for anesthetized cats. The class given is functional. Summed up:
as §1

For test [5], the system named is Felis catus. Kind of test: Vagal response in anesthetized cats. The class given is functional. Summed up: (§3)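 Chloralose-anesthetized, ventilated cats kept at 37-38 °C. Nerve stimulated for 10 s every 5 min at 20 Hz, 0.5 ms, supramaximal 10-15 V. Heart rate from the ECG and arterial pressure via a femoral cannula used as the vagal read-out.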
Test [6] relates to Felis catus. In words: Neuromuscular blocking property by neostigmine reversal in anesthetized cats at dose of 0.55 mg/Kg; Not recorded. The class given is functional, organism-based.
The test system of test [7] is Felis catus. Kind of test: Blockade duration is the time from injection to 95% control in anesthetized cats; Range is 7-8 min. It is filed as functional. In outline: as §1
For test [8], the system named is Felis catus. Kind of test: Vagal response in anesthetized cats; '++ ' means significant inhibition at ED95 or slightly higher doses. The class given is functional, organism-based. In outline:
as §3

Test [9] relates to Felis catus. In words: Vagal response in anesthetized cats; '++++ ' means significant inhibition in the absence of neuromuscular blockade. It is filed as functional, organism-based. Summed up:
as §3

In test [10] the test system is Felis catus. In words: Effective dose for anesthetized cats; Range is 0.7-0.8 mg/Kg. The class given is functional. Summed up: as §1
Test [11] concerns Felis catus. Kind of test: Blockade duration is the time from injection to 95% control in anesthetized cats; Range is 8-12 min. The class given is functional. In outline: as §1
For test [12], the system named is Felis catus. In words: Effective dose for anesthetized cats; Range is 0.12-0.20 mg/Kg. The class given is functional. Summed up:
as §1

In test [13] the test system is Felis catus. In words: Vagal response in anesthetized cats; '+++ ' means significant inhibition at doses that produce neuromuscular blockade. The class given is functional, organism-based. In outline:
as §2

The subject of test [14] is Felis catus. Kind of test: Effective dose for anesthetized cats; Range is 0.3-0.4 mg/Kg. The class given is functional.
In test [15] the test system is Felis catus. In words: Blockade duration is the time from injection to 95% control in anesthetized cats; Range is 12-13 min. The class given is functional.
Test [16] relates to Felis catus. In words: Effective dose for anesthetized cats; Range is 0.3-0.5 mg/Kg. The class given is functional. In outline: as §1
For test [17], the system named is Felis catus. In words: Blockade duration is the time from injection to 95% control in anesthetized cats; Range is 8-9 min. It is filed as functional. In outline: as §1
The subject of test [18] is Felis catus. In words: Effective dose for anesthetized cats; Range is 0.5-0.7 mg/Kg. The class given is functional. Summed up: as §1

As to `C=CC[N+]1(CCCCCCCCCOC(=O)CC[N+]2(C)CCC34c5c6ccc(OC)c5OC3[C@@H](OC)C=CC4[C@H]2C6)CCc2cc(OC)c(OC)cc2[C@H]1Cc1ccc(OC)c(OC)c1.[Br-].[Br-]` (some centres not stated), in the test on Felis catus [1], the Blockade duration turned out to be 3 min. The compound further yielded an ED95 with Felis catus [2] of 4 mg/kg. In the test with Felis catus [3], the Vagal response entry is “significant inhibition in the absence of neuromuscular blockade”.
`COc1ccc(C[C@@H]2c3cc(OC)c(OC)cc3CC[N+]2(C)CCC(=O)OCCCCCOC(=O)CC[N+]2(C)CCc3cc(OC)c(OC)cc3[C@H]2Cc2ccc(OC)c(OC)c2)cc1OC.O=S(=O)([O-])c1ccccc1.O=S(=O)([O-])c1ccccc1` (some centres not stated) registered an ED95 in the test with Felis catus [4] of 0.16 mg/kg. This compound also registered a Blockade duration in the test with Felis catus [1] of 14.6 min. For the same compound, the Vagal response with Felis catus [5] is given as 0.
For `COc1ccc(C[C@@H]2c3cc(OC)c(OC)cc3CC[N+]2(C)CCCCCCCCCOC(=O)CC[N+]2(C)CCc3cc(OC)c(OC)cc3[C@H]2Cc2ccc(OC)c(OC)c2)cc1OC.[I-].[I-]` (some centres not stated), the ED95 with Felis catus [4] was 0.1 mg/kg. Further, in the test with Felis catus [6], the Neostigmine reversal entry was “Not recorded”. Moreover, the Blockade duration in the test on Felis catus [1] was determined as 15 min. This compound displayed a Vagal response with Felis catus [5] of 0.
On to `COc1ccc(C[C@@H]2c3cc(OC)c(OC)cc3CC[N+]2(C)CCCCCCCCCCCOC(=O)CC[N+]2(C)CCc3cc(OC)c(OC)cc3C2)cc1OC.[I-].[I-]` (some centres not stated), for which the ED95 with Felis catus [4] was found to be 0.3 mg/kg. In the test on Felis catus [7], this compound registered a Blockade duration of 8 min. The Vagal response result with Felis catus [8] is “significant inhibition at ED95 or slightly higher doses”.
In the case of `C=CC[N+]1(CCC(=O)OCCCCCCCCC[N+]2(CC=C)CCc3cc(OC)c(OC)cc3[C@H]2Cc2ccc(OC)c(OC)c2)CCc2c(cc(OC)c(OC)c2OC)C1.[Br-].[Br-]` (some centres not stated), the Blockade duration in the test with Felis catus [7] was 8 min. Besides, the Vagal response result with Felis catus [9] is given as “significant inhibition in the absence of neuromuscular blockade”. For the same compound, the ED95 with Felis catus [10] is 0.7 mg/kg.
In turn, `COc1ccc(C[C@@H]2c3cc(OC)c(OC)cc3CC[N+]2(C)CCCCCCCCCOC(=O)CC[N+]2(C)CCc3c(cc(OC)c(OC)c3OC)C2)cc1OC.[I-].[I-]` (some centres not stated) gave an ED95 in the test on Felis catus [4] of 0.26 mg/kg. Moreover, the Vagal response result with Felis catus [8] is “significant inhibition at ED95 or slightly higher doses”. The same compound had a Blockade duration with Felis catus [1] of 10 min.
The compound `COc1ccc(C[C@@H]2c3cc(OC)c(OC)cc3CC[N+]2(C)CCC(=O)OCCCCCCOC(=O)CC[N+]2(C)CCc3c(cc(OC)c(OC)c3OC)C2)cc1OC.[I-].[I-]` (some centres not stated) displayed a Blockade duration in the test on Felis catus [11] of 12 min. Further, the Vagal response with Felis catus [5] is 0. In the test with Felis catus [12], this compound returned an ED95 of 0.12 mg/kg.
For `COc1ccc(C[C@@H]2c3cc(OC)c(OC)cc3CC[N+]2(C)CCCCOC(=O)CCCCOC(=O)CC[N+]2(C)CCc3cc(OC)c(OC)c(OC)c3C2)cc1OC.[I-].[I-]` (some centres not stated), the ED95 with Felis catus [4] turned out to be 0.5 mg/kg. Moreover, the Vagal response result in the test on Felis catus [13] is “significant inhibition at doses that produce neuromuscular blockade”. This compound also displayed a Blockade duration with Felis catus [1] of 8 min.
`COc1ccc(C[C@@H]2c3cc(OC)c(OC)cc3CC[N+]2(C)CCCCCCCCCCCOC(=O)CC[N+]2(C)CCc3cc(OC)c(OC)c(OC)c3C2)cc1OC.[I-].[I-]` (some centres not stated): the ED95 with Felis catus [14] was 0.3 mg/kg. Besides, the Vagal response result in the test on Felis catus [8] was “significant inhibition at ED95 or slightly higher doses”. In the test on Felis catus [1], this compound registered a Blockade duration of 8 min.
With `COc1ccc(C[C@@H]2c3cc(OC)c(OC)cc3CC[N+]2(C)CCCCCCCCCOC(=O)CC[N+]2(C)CCC34c5c6ccc(OC)c5OC3[C@@H](OC)C=CC4[C@H]2C6)cc1OC.[I-].[I-]` (some centres not stated), the ED95 in the test on Felis catus [14] was 0.3 mg/kg. In addition, in the test with Felis catus [13], the Vagal response result is “significant inhibition at doses that produce neuromuscular blockade”. In the test on Felis catus [15], the Blockade duration is on record as 13 min.
With `COc1cc2c(c(OC)c1OC)C[N+](C)(CCC(=O)OCCCCCCOC(=O)CC[N+]1(C)CCc3cc(OC)c(OC)c(OC)c3C1)CC2.[I-].[I-]` (configuration not stated), the ED95 in the test on Felis catus [16] came to 0.3 mg/kg. The Vagal response result with Felis catus [8] is given as “significant inhibition at ED95 or slightly higher doses”. The Blockade duration in the test on Felis catus [1] is on record as 8 min.
`COc1ccc(C[C@@H]2c3cc(OC)c(OC)cc3CC[N+]2(C)CCCCCCCCCCCOC(=O)CC[N+]2(C)CCc3c(cc(OC)c(OC)c3OC)C2)cc1OC.[I-].[I-]` (some centres not stated) returned a Blockade duration in the test on Felis catus [17] of 9 min. Besides, the ED95 with Felis catus [18] is 0.5 mg/kg. For the same compound, the Vagal response result in the test with Felis catus [8] is listed as “significant inhibition at ED95 or slightly higher doses”.
